Activity calls are given as the source filed them. The calls are words filed in the database; no cut-off is given here.
Experiments:
[1] = tested on: U-937; test: Induction of apoptosis in p53 null human U937 cells assessed as PARP-1 cleavage at 2 uM after 24 hrs in presence of SAHA by Western blot analysis; type: functional, cell-based
Procedure, shortened: (§1)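 U937 cells exposed for 24 h. Lysates with protease/phosphatase inhibitors were separated by SDS-PAGE, transferred to PVDF and probed for PARP and cleaved caspase-3, with β-actin as loading control.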

[2] = tested on: MOLM-13; test: Induction of apoptosis in human MOLM13 cells harboring wild type p53/FLT3-ITD mutant at 1 uM after 24 hrs in presence of SAHA by annexin V-FITC/PI staining based flow cytometry; type: functional
Procedure, shortened: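 Cells treated 24 h, single agents or SAHA+PL at 1:1 (each drug at the stated concentration). Annexin V-FITC/PI kit staining, then flow cytometry, reported as % Annexin V+ cells. Three independent experiments in triplicate, with data from one representative experiment. DMSO <0.1% vehicle control.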

[3] = tested on: HL-60; test: Antiproliferative activity against human HL60 cells after 72 hrs in presence of SAHA by MTT assay; type: functional, cell-based; conditions: HL-60, 72 h
Procedure, shortened: (§2)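 AML cell lines grown in RPMI 1640 with 10% FBS (20% for MOLM-13), 2 mM L-glutamine and penicillin/streptomycin at 37 °C, 5% CO2. Ara-C-resistant HL-60 and CMK sublines came from stepwise cytarabine selection and were kept in 600 nM or 300 nM cytarabine respectively. Cells were treated 72 h. MTT 0.05 mg/mL, 3 h at 37 °C, DMSO solubilization, absorbance at 570 nm. IC50 given ± SEM.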

[4] = tested on: HL-60; test: Antiproliferative activity against Ara-C resistant human HL60 cells after 72 hrs in presence of SAHA by MTT assay; type: functional, cell-based; conditions: HL-60, 72 h; procedure, shortened: as §2
[5] = target: T1, Protein deacetylase HDAC6 (Homo sapiens) (UniProt Q9UBN7); test: Effect on SAHA-induced HDAC6 inhibition in p53 null human U937 cells assessed as hyper acetylation of alpha tubulin at 1 uM after 4 hrs by Western blot analysis; type: cell-based
T1 sequence (whole entry): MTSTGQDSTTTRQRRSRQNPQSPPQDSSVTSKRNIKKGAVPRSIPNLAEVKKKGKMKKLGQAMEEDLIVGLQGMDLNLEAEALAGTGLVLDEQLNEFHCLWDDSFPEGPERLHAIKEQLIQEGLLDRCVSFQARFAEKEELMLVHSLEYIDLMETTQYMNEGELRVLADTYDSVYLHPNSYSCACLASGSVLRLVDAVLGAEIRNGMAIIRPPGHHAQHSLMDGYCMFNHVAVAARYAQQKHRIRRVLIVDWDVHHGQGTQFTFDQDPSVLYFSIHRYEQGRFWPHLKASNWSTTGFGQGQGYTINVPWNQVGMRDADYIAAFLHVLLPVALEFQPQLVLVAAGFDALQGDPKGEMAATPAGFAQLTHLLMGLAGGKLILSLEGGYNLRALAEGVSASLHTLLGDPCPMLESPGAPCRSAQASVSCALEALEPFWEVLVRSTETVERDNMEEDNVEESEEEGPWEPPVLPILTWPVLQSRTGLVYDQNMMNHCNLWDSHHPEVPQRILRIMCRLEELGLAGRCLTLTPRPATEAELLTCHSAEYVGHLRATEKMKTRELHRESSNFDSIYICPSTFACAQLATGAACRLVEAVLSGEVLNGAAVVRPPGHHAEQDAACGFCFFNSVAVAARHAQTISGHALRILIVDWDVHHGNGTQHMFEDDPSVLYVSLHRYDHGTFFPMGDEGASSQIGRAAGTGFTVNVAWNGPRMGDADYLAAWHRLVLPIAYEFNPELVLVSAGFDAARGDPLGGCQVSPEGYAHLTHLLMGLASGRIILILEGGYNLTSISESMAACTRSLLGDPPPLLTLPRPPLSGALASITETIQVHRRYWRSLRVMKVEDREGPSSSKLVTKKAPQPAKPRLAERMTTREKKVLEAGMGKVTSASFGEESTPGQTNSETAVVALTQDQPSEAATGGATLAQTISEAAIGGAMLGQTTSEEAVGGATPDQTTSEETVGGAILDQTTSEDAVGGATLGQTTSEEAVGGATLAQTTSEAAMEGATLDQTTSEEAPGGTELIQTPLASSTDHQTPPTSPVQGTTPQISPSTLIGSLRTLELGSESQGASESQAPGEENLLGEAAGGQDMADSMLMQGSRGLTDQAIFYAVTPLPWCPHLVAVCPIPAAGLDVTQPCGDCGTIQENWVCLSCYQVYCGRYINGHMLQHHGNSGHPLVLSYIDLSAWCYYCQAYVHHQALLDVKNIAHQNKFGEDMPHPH
Procedure, shortened: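 U937 cells treated at 1 μM for 4 h. Whole-cell lysates run on SDS-PAGE, transferred to PVDF and immunoblotted for acetyl-histone H4, histone H4, acetyl-α-tubulin and β-actin.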

[6] = tested on: U-937; test: Cytotoxicity against p53 null human U937 cells assessed as decrease in cell viability at 0.5 to 5 uM after 24 hrs in presence of SAHA by MTT assay; type: functional, cell-based
Procedure, shortened: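 MCF-10A (DMEM/F12, 5% horse serum, hydrocortisone, cholera toxin, insulin, EGF) and U937 (RPMI 1640, 10% FBS) were exposed to 0.5–5 μM, alone or PL+SAHA 1:1, for 24 h. MTT 0.05 mg/mL, 3 h at 37 °C, DMSO solubilization, A570. Viability given as mean ± SD of four to six independent experiments. DMSO <0.1% vehicle control.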

[7] = tested on: U-937; test: Effect on SAHA-induced DNA damage in p53 null human U937 cells assessed as decrease in CHK1 expression level by measuring ratio of CHK1 to beta-actin level at 2 uM after 24 hrs by Western blot analysis relative to control; type: functional
Procedure, shortened: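 U937 cells treated 24 h, alone or PL+SAHA. Whole-cell lysates (protease/phosphatase inhibitors) immunoblotted for γH2AX, CHK1, RAD51, Bim and XIAP. Band densitometry normalised to β-actin, then expressed as fold change relative to the untreated control.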

[8] = tested on: U-937; test: Upregulation of Rad51 protein expression in p53 null human U937 cells assessed as ratio of Rad51 to beta-actin level at 2 uM after 24 hrs by Western blot analysis relative to control
[9] = tested on: MOLM-13; test: Induction of cell death in human MOLM13 cells harboring wild type p53/FLT3-ITD mutant after 24 hrs by annexin V-FITC/PI staining based flow cytometry; type: functional
Procedure, shortened: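 MOLM-13 (p53 wt, FLT3-ITD) kept in RPMI 1640 with 20% FBS, 2 mM L-glutamine, penicillin/streptomycin, 37 °C, 5% CO2. Treated 24 h; vehicle DMSO < 0.1% v/v. Annexin V-FITC/PI flow cytometry, % Annexin V+ cells. Three independent experiments in triplicate; one representative shown. EC50 is the concentration giving 50% Annexin V+ cells relative to vehicle.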

[10] = tested on: U-937; test: Induction of apoptosis in p53 null human U937 cells assessed as caspase 3 cleavage after 24 hrs by Western blot analysis; type: functional, cell-based; procedure, shortened: as §1
[11] = tested on: MDA-MB-231; test: Antiproliferative activity against human MDA-MB-231 cells after 24 hrs by MTT assay; type: functional, cell-based; conditions: MDA-MB-231, 24 h

COc1cc(/C=C/C(=O)N2CCC=CC2=O)cc(OC)c1OC [PIPLARTINE]
Activity [1]: Active
Activity [2]: 8%
IC50 [3]: 529 nM
IC50 [4]: 1130 nM
Activity [5]: inactive
Activity [6]: Active
Ratio [7]: 0.8
Ratio [8]: 1.4

COc1cc(/C=C/C(=O)N2CCC=CC2=O)cc(OC)c1OCCCCCCC(=O)NO
Activity [9]: Dose-dependent effect
Activity [10]: Dose-dependent effect
IC50 [11]: 382 nM

Source: ChEMBL document CHEMBL4000155, “Synthesis and Antileukemic Activities of Piperlongumine and HDAC Inhibitor Hybrids against Acute Myeloid Leukemia Cells” (J Med Chem, 2016)
